Series [1] in a line: folding enthalpy; higher = less favourable; fluorescence melt of hairpins on a sequencing array, two-state fit. Conditions: sodium 0.088 M. An outline of the steps: (§1)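 On a sequenced MiSeq flow cell, library hairpins with annealed Cy3 and quencher oligos were imaged for Cy3 fluorescence in 2.5 °C steps up to 60 °C, in 50 mM Na-HEPES pH 8.0, 25 mM NaCl. Normalisation used pre-quench Cy3 and control constructs. Bootstrapped two-state fits gave melting temperature and folding enthalpy, combined by inverse variance across four replicates and with fitted temperatures raised by 9.35 °C to match UV melts.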

Series [2] is described as follows: melting temperature; fluorescence melt of hairpins on a sequencing array, two-state fit, raised by 9.35 °C to match UV melts. Particulars: sodium 0.088 M. In outline:
as §1

For the sequence GCGTAGCCACGC ((((....)))), the folding enthalpy in series [1] was -9.67 kcal/mol. Besides, the Tm in series [2] is 58.3 °C.
With GCGTAGCGAAAGCTGTGC ((..(((....)))..)), in series [1], the folding enthalpy was -10 kcal/mol. In series [2], the Tm was 46.1 °C.
Consider GCGTAGGAAACTACGC ((((((....)))))), for which the folding enthalpy in series [1] was -31.2 kcal/mol. Moreover, the Tm in series [2] came to 67.1 °C.
As for GCGTAGGACGC ((((...)))), the folding enthalpy in series [1] was -17.2 kcal/mol. Further, in series [2], the Tm turned out to be 55.2 °C.
Regarding GCGTAGGGAAACCCACAC (.((.((....)).)).), in series [1], the folding enthalpy was -10.6 kcal/mol. The Tm in series [2] was determined as 21.3 °C.
For the sequence GCGTAGGGAAACTTACGC (((((.(....).))))), the folding enthalpy in series [1] was -39.4 kcal/mol. Besides, the Tm in series [2] is 50.4 °C.
Consider GCGTAGGGACGC ((((....)))), for which the folding enthalpy in series [1] was -13 kcal/mol. Further, the Tm in series [2] stood at 52 °C.
The corresponding values for GCGTAGTAACGC ((((....)))) are -22 kcal/mol and 53 °C.
In the case of GCGTAGTTACGC ((((....)))), the folding enthalpy in series [1] was -22.4 kcal/mol. The Tm in series [2] came to 54.4 °C.
For the sequence GCGTATAACGC ((((...)))), in series [1], the folding enthalpy is -21 kcal/mol. Also, the Tm in series [2] was 56.4 °C.
For the sequence GCGTATACACGC ((((....)))), in series [1], the folding enthalpy is -22.8 kcal/mol. Also, the Tm in series [2] came to 53.6 °C.
For GCGTATATACGC ((((....)))), in series [1], the folding enthalpy is -27.1 kcal/mol. Moreover, the Tm in series [2] was found to be 55 °C.
In the case of GCGTATCAACGC ((((....)))), the folding enthalpy in series [1] was -25.6 kcal/mol. In addition, the Tm in series [2] was 53.9 °C.
Take GCGTATGAACGC ((((....)))): the folding enthalpy in series [1] is -18.9 kcal/mol. Also, in series [2], the Tm was 52 °C.
On to GCGTATGACGC ((((...)))), for which, in series [1], the folding enthalpy was -17.5 kcal/mol. Moreover, the Tm in series [2] came to 54 °C.
On to GCGTATGGAAACACACGC ((((.((....)).)))), for which the folding enthalpy in series [1] is -29 kcal/mol. Also, in series [2], the Tm was 46.3 °C.
In the case of GCGTATGGAAACGTATGC ((.((.(....).)).)), the folding enthalpy in series [1] is -26.1 kcal/mol. Besides, in series [2], the Tm came to 34.8 °C.
The like results for GCGTATTGACGC ((((....)))) were, in that order, -13.1 kcal/mol and 52.9 °C.
The like results for GCGTCAAACGC ((((...)))) were, in that order, -16.7 kcal/mol and 50.8 °C.
Regarding GCGTCAATACGC ((((....)))), in series [1], the folding enthalpy is -22.8 kcal/mol. Besides, the Tm in series [2] was found to be 51.4 °C.
The corresponding values for GCGTCACAACGC ((((....)))) are -27.2 kcal/mol and 55.2 °C.
For GCGTCACACGC ((((...)))), the folding enthalpy in series [1] was -23.6 kcal/mol. The Tm in series [2] is 56.2 °C.
As for GCGTCACGAAAGTGTCGC (((.(((....))).))), the folding enthalpy in series [1] was -42.4 kcal/mol. Further, the Tm in series [2] was found to be 63.4 °C.
Regarding GCGTCAGGAAACTGACAC (.(((((....))))).), the folding enthalpy in series [1] was -13.1 kcal/mol. Moreover, the Tm in series [2] stood at 43.3 °C.
The like results for GCGTCAGTACGC ((((....)))) were, in that order, -20.1 kcal/mol and 51.1 °C.
For the sequence GCGTCATACGC ((((...)))), the folding enthalpy in series [1] is -20.1 kcal/mol. Besides, the Tm in series [2] is 62.7 °C.
Turning to GCGTCATGACGC ((((....)))), the folding enthalpy in series [1] was -30.9 kcal/mol. The Tm in series [2] came out at 61.9 °C.
Turning to GCGTCCCCACGC ((((....)))), the folding enthalpy in series [1] was -21 kcal/mol. For the same sequence, the Tm in series [2] turned out to be 51.1 °C.
With GCGTCCCGACGC ((((....)))), in series [1], the folding enthalpy is -23.3 kcal/mol. In addition, in series [2], the Tm worked out at 61 °C.
GCGTCCGAAAGGACCCGC ((((((....)))..))): the folding enthalpy in series [1] was -11.4 kcal/mol. Moreover, the Tm in series [2] stood at 44.4 °C.
The corresponding values for GCGTCCGAAAGGACTCGC ((((((....)))..))) are -12.3 kcal/mol and 51 °C.
The corresponding values for GCGTCCGCACGC ((((....)))) are -17.2 kcal/mol and 52.8 °C.
In the case of GCGTCCGTACGC ((((....)))), the folding enthalpy in series [1] is -26.8 kcal/mol. The Tm in series [2] turned out to be 52.3 °C.

For the origin of these results see the array DNA melting data of Ke et al. (doi:10.1101/2024.01.08.574731).
